Laboratory results reported in ChEMBL document CHEMBL5724801, “EUbOPEN Chemogenomics Library - Multiplex” (2024).
Where “and” joins values, the source holds several entries; their conditions need not be identical. Equal entries are not always repeated.

System: HEK-293T
Assay: Multiplex assay against HEK293T
Assay type: toxicity, cell-based
Conditions: human
How it was run: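 Live cells were stained at seeding with Hoechst33342, BioTracker Green Microtubule Cytoskeleton Dye, MitoTracker Red and Annexin V Alexa Fluor 680, then imaged on a CQ1 microscope at 37°C and 5% CO2 after compound addition. CellPathfinder machine-learning gating split cells into Hoechst high-intensity objects or normal cells. Normal cells were split into healthy, pyknosed or fragmented nuclei, and pyknosed cells into mitotic or apoptotic. Tubulin, mitochondrial-mass and membrane-permeability phenotypes are per cents of healthy-nucleus cells.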

[1] = 12 h, 1 µM, compound concentration 1 uM
[2] = 12 h, 10 µM, compound concentration 10 uM
[3] = 24 h, 1 µM, compound concentration 1 uM
[4] = 24 h, 10 µM, compound concentration 10 uM
[5] = 48 h, 1 µM, compound concentration 1 uM
[6] = 48 h, 10 µM, compound concentration 10 uM

Oc1c(CN2CCN(c3ccccn3)CC2)cc(Cl)c2cccnc12
Population Apoptotic (%) [1]: 30% and 45% | Population Fragmented Nuclei (%) [1]: 6% and 5% | Population Healthy Nuclei (%) [1]: 83% and 80% | Population Hoechst High Intensity Objects (%) [1]: 7% | Population Membrane Permeable-Phenotype (%) [1]: 0% | Population Mitochondria Different-Phenotype (%) [1]: 44% and 59% | Population Mitotic Cells (%) [1]: 70% and 54% | Population Normal (%) [1]: 92% | Population Pyknosed Nuclei (%) [1]: 10% and 13% | Population Tubulin-Different-Phenotype (%) [1]: 34% and 20% | Total Cell Count [1]: 424 and 354 | Population Apoptotic (%) [2]: 71% and 73% | Population Fragmented Nuclei (%) [2]: 16% and 18% | Population Healthy Nuclei (%) [2]: 64% and 69% | Population Hoechst High Intensity Objects (%) [2]: 11% and 6% | Population Membrane Permeable-Phenotype (%) [2]: 0% | Population Mitochondria Different-Phenotype (%) [2]: 64% and 70% | Population Mitotic Cells (%) [2]: 28% and 26% | Population Normal (%) [2]: 88% and 93% | Population Pyknosed Nuclei (%) [2]: 18% and 12% | Population Tubulin-Different-Phenotype (%) [2]: 20% and 32% | Total Cell Count [2]: 197 and 327 | Population Apoptotic (%) [3]: 34% and 33% | Population Fragmented Nuclei (%) [3]: 6% and 7% | Population Healthy Nuclei (%) [3]: 84% | Population Hoechst High Intensity Objects (%) [3]: 3% | Population Membrane Permeable-Phenotype (%) [3]: 0% | Population Mitochondria Different-Phenotype (%) [3]: 22% and 40% | Population Mitotic Cells (%) [3]: 65% and 66% | Population Normal (%) [3]: 96% | Population Pyknosed Nuclei (%) [3]: 9% and 8% | Population Tubulin-Different-Phenotype (%) [3]: 23% and 13% | Total Cell Count [3]: 529 and 427 | Population Apoptotic (%) [4]: 93% and 81% | Population Fragmented Nuclei (%) [4]: 18% and 21% | Population Healthy Nuclei (%) [4]: 65% and 63% | Population Hoechst High Intensity Objects (%) [4]: 13% and 7% | Population Membrane Permeable-Phenotype (%) [4]: 1% | Population Mitochondria Different-Phenotype (%) [4]: 65% and 78% | Population Mitotic Cells (%) [4]: 6% and 18% | Population Normal (%) [4]: 86% and 92% | Population Pyknosed Nuclei (%) [4]: 15% | Population Tubulin-Different-Phenotype (%) [4]: 19% and 34% | Total Cell Count [4]: 227 and 354 | Population Apoptotic (%) [5]: 29% and 31% | Population Fragmented Nuclei (%) [5]: 12% and 10% | Population Healthy Nuclei (%) [5]: 80% and 83% | Population Hoechst High Intensity Objects (%) [5]: 3% | Population Membrane Permeable-Phenotype (%) [5]: 0% | Population Mitochondria Different-Phenotype (%) [5]: 22% and 17% | Population Mitotic Cells (%) [5]: 70% and 68% | Population Normal (%) [5]: 96% | Population Pyknosed Nuclei (%) [5]: 6% and 5% | Population Tubulin-Different-Phenotype (%) [5]: 16% and 10% | Total Cell Count [5]: 689 and 518 | Population Apoptotic (%) [6]: 83% and 94% | Population Fragmented Nuclei (%) [6]: 23% and 28% | Population Healthy Nuclei (%) [6]: 44% and 49% | Population Hoechst High Intensity Objects (%) [6]: 25% and 14% | Population Membrane Permeable-Phenotype (%) [6]: 0% | Population Mitochondria Different-Phenotype (%) [6]: 60% and 81% | Population Normal (%) [6]: 74% and 85% | Population Pyknosed Nuclei (%) [6]: 31% and 22% | Population Tubulin-Different-Phenotype (%) [6]: 30% and 42% | Total Cell Count [6]: 204 and 295
